Several values for one entry are separate records, joined by “and”; a condition that tells them apart may be missing. Identical values can stand only once.
Tested on: HEK-293T
Test: Multiplex assay against HEK293T;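 for Population Tubulin-Different-Phenotype (%): share of the cells with healthy nuclei that show this phenotype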
Type: toxicity, cell-based
Details: human
Outline: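 Live cells carried four stains from seeding: Hoechst33342, BioTracker Green Microtubule Cytoskeleton Dye, MitoTracker Red and Annexin V Alexa Fluor 680. They were imaged on a CQ1 microscope at 37°C and 5% CO2 after compound addition. Using CellPathfinder machine-learning gating, cells were split into Hoechst high-intensity objects or normal cells, normal cells into healthy, pyknosed or fragmented nuclei, and pyknosed cells into mitotic or apoptotic; tubulin, mitochondrial-mass and membrane-permeability phenotypes are per cents of healthy-nucleus cells.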

[1] = 12 h, 1 µM, compound concentration 1 uM, replicate 1
[2] = 12 h, 1 µM, compound concentration 1 uM, replicate 2
[3] = 12 h, 10 µM, compound concentration 10 uM, replicate 1
[4] = 12 h, 10 µM, compound concentration 10 uM, replicate 2
[5] = 24 h, 1 µM, compound concentration 1 uM, replicate 1
[6] = 24 h, 1 µM, compound concentration 1 uM, replicate 2
[7] = 24 h, 10 µM, compound concentration 10 uM, replicate 1
[8] = 24 h, 10 µM, compound concentration 10 uM, replicate 2

CC[C@@]1(O)C(=O)OCc2c1cc1n(c2=O)Cc2cc3ccccc3nc2-1 [CAMPTOTHECIN]
Population Apoptotic (%) [1]: 13% and 29% and 33%
Population Healthy Nuclei (%) [1]: 67% and 60% and 69%
Population Membrane Permeable-Phenotype (%) [1]: 5% and 3%
Population Mitochondria Different-Phenotype (%) [1]: 5% and 3%
Population Mitotic Cells (%) [1]: 86% and 70% and 66%
Population Normal (%) [1]: 94% and 66% and 79%
Population Tubulin-Different-Phenotype (%) [1]: 5% and 0% and 2%
Total Cell Count [1]: 915 and 710 and 886
Population Healthy Nuclei (%) [2]: 94% and 77% and 79%
Population Membrane Permeable-Phenotype (%) [2]: 2% and 1%
Population Mitochondria Different-Phenotype (%) [2]: 19% and 9%
Population Mitotic Cells (%) [2]: 87% and 81% and 50%
Population Normal (%) [2]: 98% and 95% and 96%
Population Pyknosed Nuclei (%) [2]: 2% and 1% and 0%
Total Cell Count [2]: 1821 and 1627 and 1427
Population Apoptotic (%) [3]: 16%
Population Fragmented Nuclei (%) [3]: 15%
Population Healthy Nuclei (%) [3]: 57%
Population Hoechst High Intensity Objects (%) [3]: 13%
Population Membrane Permeable-Phenotype (%) [3]: 3%
Population Mitochondria Different-Phenotype (%) [3]: 2%
Population Mitotic Cells (%) [3]: 83%
Population Normal (%) [3]: 86%
Population Pyknosed Nuclei (%) [3]: 26%
Population Tubulin-Different-Phenotype (%) [3]: 2%
Total Cell Count [3]: 665
Population Apoptotic (%) [4]: 20%
Population Fragmented Nuclei (%) [4]: 3%
Population Healthy Nuclei (%) [4]: 93%
Population Hoechst High Intensity Objects (%) [4]: 2%
Population Membrane Permeable-Phenotype (%) [4]: 2%
Population Mitochondria Different-Phenotype (%) [4]: 14%
Population Mitotic Cells (%) [4]: 80%
Population Normal (%) [4]: 97%
Population Pyknosed Nuclei (%) [4]: 3%
Population Tubulin-Different-Phenotype (%) [4]: 9%
Total Cell Count [4]: 1781
Population Apoptotic (%) [5]: 26% and 33% and 22%
Population Healthy Nuclei (%) [5]: 68% and 76% and 85%
Population Membrane Permeable-Phenotype (%) [5]: 7% and 5% and 4%
Population Mitochondria Different-Phenotype (%) [5]: 3% and 4% and 5%
Population Mitotic Cells (%) [5]: 73% and 66% and 77%
Population Normal (%) [5]: 69% and 81% and 96%
Population Pyknosed Nuclei (%) [5]: 5% and 2% and 10%
Population Tubulin-Different-Phenotype (%) [5]: 5% and 6%
Total Cell Count [5]: 653 and 837 and 854
Population Fragmented Nuclei (%) [6]: 18% and 8%
Population Healthy Nuclei (%) [6]: 81% and 78% and 90%
Population Hoechst High Intensity Objects (%) [6]: 5%
Population Membrane Permeable-Phenotype (%) [6]: 2% and 1%
Population Mitochondria Different-Phenotype (%) [6]: 6% and 8% and 7%
Population Mitotic Cells (%) [6]: 100% and 62%
Population Normal (%) [6]: 94%
Population Pyknosed Nuclei (%) [6]: 0%
Population Tubulin-Different-Phenotype (%) [6]: 8% and 13%
Total Cell Count [6]: 1448 and 1582 and 1694
Population Apoptotic (%) [7]: 23%
Population Fragmented Nuclei (%) [7]: 11%
Population Healthy Nuclei (%) [7]: 73%
Population Hoechst High Intensity Objects (%) [7]: 8%
Population Membrane Permeable-Phenotype (%) [7]: 4%
Population Mitochondria Different-Phenotype (%) [7]: 2%
Population Mitotic Cells (%) [7]: 76%
Population Normal (%) [7]: 92%
Population Pyknosed Nuclei (%) [7]: 15%
Population Tubulin-Different-Phenotype (%) [7]: 3%
Total Cell Count [7]: 575
Population Apoptotic (%) [8]: 44%
Population Fragmented Nuclei (%) [8]: 8%
Population Healthy Nuclei (%) [8]: 90%
Population Hoechst High Intensity Objects (%) [8]: 4%
Population Membrane Permeable-Phenotype (%) [8]: 0%
Population Mitochondria Different-Phenotype (%) [8]: 4%
Population Mitotic Cells (%) [8]: 55%
Population Normal (%) [8]: 95%
Population Pyknosed Nuclei (%) [8]: 0%
Population Tubulin-Different-Phenotype (%) [8]: 5%
Total Cell Count [8]: 1706

CCOc1ccn(-c2ccc(F)cc2)c(=O)c1C(=O)Nc1ccc(Oc2ccnc(N)c2Cl)c(F)c1 [BMS-777607]
Population Apoptotic (%) [1]: 25%
Population Fragmented Nuclei (%) [1]: 14%
Population Healthy Nuclei (%) [1]: 67%
Population Hoechst High Intensity Objects (%) [1]: 10%
Population Membrane Permeable-Phenotype (%) [1]: 6%
Population Mitochondria Different-Phenotype (%) [1]: 10%
Population Mitotic Cells (%) [1]: 75%
Population Normal (%) [1]: 89%
Population Pyknosed Nuclei (%) [1]: 17%
Population Tubulin-Different-Phenotype (%) [1]: 22%
Total Cell Count [1]: 624
Population Apoptotic (%) [2]: 5%
Population Fragmented Nuclei (%) [2]: 5%
Population Healthy Nuclei (%) [2]: 89%
Population Hoechst High Intensity Objects (%) [2]: 2%
Population Mitochondria Different-Phenotype (%) [2]: 16%
Population Mitotic Cells (%) [2]: 95%
Population Normal (%) [2]: 97%
Population Pyknosed Nuclei (%) [2]: 5%
Population Tubulin-Different-Phenotype (%) [2]: 48%
Total Cell Count [2]: 1393
Population Apoptotic (%) [3]: 23%
Population Fragmented Nuclei (%) [3]: 25%
Population Healthy Nuclei (%) [3]: 50%
Population Hoechst High Intensity Objects (%) [3]: 15%
Population Membrane Permeable-Phenotype (%) [3]: 4%
Population Mitochondria Different-Phenotype (%) [3]: 3%
Population Mitotic Cells (%) [3]: 76%
Population Normal (%) [3]: 84%
Population Pyknosed Nuclei (%) [3]: 25%
Population Tubulin-Different-Phenotype (%) [3]: 3%
Total Cell Count [3]: 432
Population Apoptotic (%) [4]: 15%
Population Fragmented Nuclei (%) [4]: 9%
Population Healthy Nuclei (%) [4]: 86%
Population Hoechst High Intensity Objects (%) [4]: 2%
Population Membrane Permeable-Phenotype (%) [4]: 2%
Population Mitochondria Different-Phenotype (%) [4]: 7%
Population Mitotic Cells (%) [4]: 84%
Population Normal (%) [4]: 97%
Population Pyknosed Nuclei (%) [4]: 4%
Population Tubulin-Different-Phenotype (%) [4]: 5%
Total Cell Count [4]: 1444
Population Apoptotic (%) [5]: 17%
Population Fragmented Nuclei (%) [5]: 11%
Population Healthy Nuclei (%) [5]: 76%
Population Hoechst High Intensity Objects (%) [5]: 10%
Population Membrane Permeable-Phenotype (%) [5]: 10%
Population Mitochondria Different-Phenotype (%) [5]: 12%
Population Mitotic Cells (%) [5]: 82%
Population Normal (%) [5]: 89%
Population Pyknosed Nuclei (%) [5]: 12%
Population Tubulin-Different-Phenotype (%) [5]: 40%
Total Cell Count [5]: 625
Population Apoptotic (%) [6]: 9%
Population Fragmented Nuclei (%) [6]: 10%
Population Healthy Nuclei (%) [6]: 84%
Population Hoechst High Intensity Objects (%) [6]: 6%
Population Membrane Permeable-Phenotype (%) [6]: 12%
Population Mitochondria Different-Phenotype (%) [6]: 4%
Population Mitotic Cells (%) [6]: 90%
Population Normal (%) [6]: 93%
Population Pyknosed Nuclei (%) [6]: 4%
Population Tubulin-Different-Phenotype (%) [6]: 70%
Total Cell Count [6]: 1553
Population Apoptotic (%) [7]: 25%
Population Fragmented Nuclei (%) [7]: 18%
Population Healthy Nuclei (%) [7]: 69%
Population Hoechst High Intensity Objects (%) [7]: 13%
Population Membrane Permeable-Phenotype (%) [7]: 6%
Population Mitochondria Different-Phenotype (%) [7]: 3%
Population Mitotic Cells (%) [7]: 74%
Population Normal (%) [7]: 86%
Population Pyknosed Nuclei (%) [7]: 12%
Population Tubulin-Different-Phenotype (%) [7]: 5%
Total Cell Count [7]: 433
Population Apoptotic (%) [8]: 8%
Population Fragmented Nuclei (%) [8]: 27%
Population Hoechst High Intensity Objects (%) [8]: 2%
Population Membrane Permeable-Phenotype (%) [8]: 5%
Population Mitochondria Different-Phenotype (%) [8]: 1%
Population Mitotic Cells (%) [8]: 91%
Population Normal (%) [8]: 97%
Population Pyknosed Nuclei (%) [8]: 2%
Total Cell Count [8]: 2353
